Experimental data published in ChEMBL document CHEMBL1124702, “Synthesis and pharmacological evaluation of a series of dibenzo[a,d]cycloalkenimines as N-methyl-D-aspartate antagonists” (J Med Chem, 1990).

Columns and labels:
[1] = molecular target: Glutamate NMDA receptor; assay: Inhibition of N-methyl-D-aspartate glutamate receptor (NMDA receptor) from homogenized rat brain membrane, using [3H]-MK-801 as a radioligand
Method in brief: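 Male Sprague-Dawley rat (200-300 g) cortical membranes, washed and preincubated 20 min at 23 °C in 5 mM Tris-HCl pH 7.4. Duplicate aliquots (ca. 0.75 mg protein) incubated 60 min at 23 °C with displacer plus [3H]-(+)-10 added as 100 µL of 50 nM stock. Filter-bound radioactivity counted by liquid scintillation; Ki reported.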

[2] = molecular target: T1, Glutamate NMDA receptor (Rattus norvegicus) (UniProt P35439+Q00959+Q00960+Q00961+Q62645+Q8VHN2+Q9R1M7); assay: Antagonistic activity against N-methyl-D-aspartate glutamate receptor from rat cortical slice; type: functional
Method in brief: (§1)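 Greased-gap recording of NMDA-induced population depolarizations in rat cortical slices. An NMDA concentration-response curve was run, then repeated with antagonist present. Apparent Kb = antagonist concentration/(CR-1), with CR taken at the midpoint of the control curve. If the curve flattened, a lower antagonist concentration was tried. Failing that, the threshold concentration giving significant antagonism was used.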

[3] = tested on: Mus musculus; assay: Inhibition of N-Methyl-D,L-aspartate induced convulsions in mice following 500 mg/kg i.p.; type: functional; conditions: ip, route intraperitoneal
[4] = molecular target: T1, Glutamate NMDA receptor (Rattus norvegicus); assay: Antagonistic activity against N-methyl-D-aspartate glutamate receptor from rat cortical slice was determined (expt.2); type: functional; method in brief: as §1
[5] = molecular target: T1, Glutamate NMDA receptor (Rattus norvegicus); assay: Antagonistic activity against N-methyl-D-aspartate glutamate receptor from rat cortical slice was determined (expt.1); type: functional; method in brief: as §1
[6] = tested on: Mus musculus; assay: Tested for inhibition of convulsions induced by N-Methyl-D,L-aspartate (NMDLA), after sc administration of a dose of […] in mice; type: functional; conditions: route subcutaneous
Method in brief: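 Test drug given iv 15 min before the convulsant. NMDLA given at 500 mg/kg, sc or ip. Separately, NMDA given sc at 400 mg/kg. Anticonvulsant ED50 determined.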

SMILES	Ki [1]	Kb [2]	other results
OCC(O)[C@]12NC(Cc3ccccc31)c1ccccc12 (stereo not given in full)	0.32 µM		
CC12NC(Cc3ccc(-c4ccccc4)cc31)c1ccccc12 (stereo not given)	0.032 µM	0.26 µM	ED50 [3]: 7.76 mg/kg
c1ccc2c(c1)CC1NC2c2ccccc21 (stereo not given)	22.6 µM		
CC12NC(Cc3ccccc31)c1cc(O)ccc12 (single isomer, unassigned; (-))	0.761 µM		
O=C(O)CC12NC(O)(Cc3ccccc31)c1ccccc12 (stereo not given)	280 µM		
CN1C2CCc3ccccc3C1c1ccccc12 (stereo not given)	2.6 µM		
CCN1C2Cc3ccccc3C1c1ccccc12 (stereo not given)	24 µM		
NC(=O)CC12NC(O)(Cc3ccccc31)c1ccccc12 (stereo not given)	6.4 µM		
COc1ccc2c(c1)C1(C)NC(C2)c2ccccc21 (stereo not given)	0.046 µM		
FCC12NC(Cc3ccccc31)c1ccccc12 (stereo not given)	0.16 µM	0.72 µM	ED50 [3]: 2.55 mg/kg
CC12NC(Cc3ccccc31)c1cc(O)ccc12 (stereo in doubt; (+)-106) [listing 1 of 2 here]		0.14 µM	
OCCC12NC(O)(Cc3ccccc31)c1ccccc12 (stereo not given)	0.074 µM	2.1 µM	
CC12NC(Cc3ccc(Br)cc31)c1ccccc12 (stereo in doubt; 88) [listing 1 of 2 here]		0.9 µM	
CC12NC(c3ccccc31)[C@@H](O)c1ccccc12 (stereo in doubt; (+)120) [listing 1 of 2 here]		0.25 µM	
c1ccc2c(c1)CC1NC2(C2SCCCS2)c2ccccc21 (stereo not given)	> 10 µM		
CC12NC(c3ccccc31)[C@@H](O)c1ccccc12 (stereo in doubt; 120) [listing 1 of 2 here]		0.28 µM	
O=C(O)C(O)[C@]12NC(Cc3ccccc31)c1ccccc12 (stereo not given in full)	> 1000 µM		
COc1ccc2c(c1)C1(C)NC2Cc2ccccc21 (stereo in doubt; (-)-83)	0.102 µM		
CCOC(=O)CC12NC(Cc3ccccc31)c1ccccc12 (stereo not given)	0.55 µM		
CN1C2(C)Cc3ccccc3C1(C)c1ccccc12 (stereo not given)	0.71 µM		
OCC12NC(Cc3ccccc31)c1ccccc12 (stereo not given)	0.35 µM		
CCOC(=O)CC12c3ccccc3CC(O)(c3ccccc31)N2O (stereo not given)	> 4500 µM		
CC12NC(Cc3ccc(Br)cc31)c1ccccc12 (single isomer, unassigned; (+)) [listing 1 of 2 here]		0.5 µM	
OCCC12NC(Cl)(Cc3ccccc31)c1ccccc12 (stereo not given)	0.28 µM		

SMILES	Ki [1]	Kb [2]	other results
CN1C2Cc3ccccc3C1(C)c1ccccc1C2	1.2 µM		
CC12NC(c3ccccc31)[C@@H](O)c1ccccc12 (single isomer, unassigned; (-))	0.302 µM		
CC12NC(Cc3ccccc31)c1ccc(Cl)cc12 (stereo in doubt; 63) [listing 1 of 2 here]	0.084 µM		
CN1C2Cc3ccccc3C1(C)c1ccccc12 (stereo not given)	0.61 µM		
CCCCc1ccc2c(c1)C1(C)NC(C2)c2ccccc21 (stereo not given)	1.25 µM		
CC12NC(Cc3ccc(SC(F)(F)F)cc31)c1ccccc12 (stereo not given)	17 µM		
CC12NC(c3ccccc31)[C@@H](F)c1ccccc12 (stereo not given in full)	0.011 µM	0.23 µM	ED50 [3]: 1.27 mg/kg
CCC12NC(Cc3ccccc31)Cc1ccccc12	0.12 µM	0.29 µM	
COc1ccc2c(c1)C1(C)NC2Cc2ccccc21 (stereo in doubt; 83) [listing 1 of 2 here]	0.036 µM		ED50 [3]: 0.77 mg/kg
CC12NC(Cc3ccc(Br)cc31)c1ccccc12 (single isomer, unassigned; (+)) [listing 2 of 2 here]	0.006 µM		
CC12NC(Cc3ccccc31)Cc1ccc(Cl)cc12 (stereo not given)	0.11 µM	0.68 µM	
CC12NC(c3ccccc31)[C@@H](O)c1ccccc12 (stereo in doubt; (+)120) [listing 2 of 2 here]	0.092 µM		ED50 [3]: 0.35 mg/kg
CC12NC(Cc3ccc(O)cc31)c1ccccc12 (stereo not given)	0.018 µM		Kb [4]: 0.51 µM; Kb [5]: 0.24 µM
CC12NC(Cc3ccc(I)cc31)c1ccccc12 (stereo not given)	0.011 µM	0.51 µM	
CN1C2CCc3ccccc3C1(C)c1ccccc12 (stereo not given)	8.8 µM		
CC12NC(c3ccccc31)[C@@H](O)c1ccccc12 (stereo in doubt; 120) [listing 2 of 2 here]	0.21 µM		
c1ccc2c(c1)CC1Cc3ccccc3C2N1	5.1 µM		
OCCN1C2Cc3ccccc3C1c1ccccc12 (stereo not given)	71 µM		
CCOC(=O)C(O)[C@]12NC(Cc3ccccc31)c1ccccc12 (stereo not given in full)	0.39 µM		
CC12NC(Cc3ccc(Cl)cc31)c1ccccc12 (stereo in doubt; 64) [listing 1 of 2 here]		0.067 µM	
CC12NC(Cc3ccc(Br)cc31)c1ccccc12 (single isomer, unassigned; (-))	0.113 µM		
CC12NC(Cc3ccccc31)c1cc(O)ccc12 (stereo in doubt; 106) [listing 1 of 2 here]	0.049 µM		
CC12NC(Cc3ccc(Cl)cc31)c1ccccc12 (stereo in doubt; 64) [listing 2 of 2 here]	0.011 µM		
O=C(O)CC12NC(Cl)(Cc3ccccc31)c1ccccc12 (stereo not given)	> 4500 µM		

SMILES	Ki [1]	Kb [2]	other results
NC(=O)CC12NC(Cl)(Cc3ccccc31)c1ccccc12 (stereo not given)	> 90 µM		
FCCC12NC(Cc3ccccc31)c1ccccc12 (stereo not given)	0.174 µM	0.23 µM	
CC12NC(Cc3ccccc31)c1ccc(O)cc12 (stereo not given)	0.023 µM	0.13 µM	ED50 [3]: 0.43 mg/kg
CCC12c3ccccc3CC(Cc3ccccc31)N2C	2.04 µM		
CC12NC(Cc3ccc(N=[N+]=[N-])cc31)c1ccccc12 (stereo not given)	0.14 µM		
CN1C2CCc3ccccc3C1(O)c1ccccc12 (stereo not given)	> 100 µM		
CC12NC(Cc3ccccc31)c1ccc(Cl)cc12 (single isomer, unassigned; (+)) [listing 1 of 2 here]		0.08 µM	
CC12NC(Cc3cc(O)ccc31)c1ccccc12 (stereo not given)	0.277 µM	0.51 µM	
CC12NC(Cc3ccccc31)c1ccc(Cl)cc12 (single isomer, unassigned; (+)) [listing 2 of 2 here]	0.006 µM		
OC12NC(Cc3ccccc31)Cc1ccccc12	57 µM		
CC12NC(Cc3ccccc31)c1ccc(Cl)cc12 (stereo in doubt; 63) [listing 2 of 2 here]		1.66 µM	
CC12NC(Cc3ccc(N)cc31)c1ccccc12 (stereo not given)	0.027 µM		
O[C@H]1c2ccccc2C2NC1c1ccccc12 (stereo not given in full)	7.75 µM	2.79 µM	
CC12NC(F)(Cc3ccccc31)c1ccccc12 (stereo not given)	0.93 µM		
CC12NC(c3ccccc31)[C@H](O)c1ccccc12 (stereo not given in full)	2.7 µM		
CC12NC(Cc3ccc(CO)cc31)c1ccccc12 (stereo not given)	0.137 µM	0.27 µM	ED50 [3]: 1.19 mg/kg
CC12c3ccccc3CC(c3ccccc31)N2O (stereo not given)	19 µM	45.6 µM	
CCCC12NC(Cc3ccccc31)c1ccccc12 (stereo not given)	8.6 µM		
ClCCC12NC(Cl)(Cc3ccccc31)c1ccccc12 (stereo not given)	53 µM		
CC12NC(Cc3ccc(F)cc31)c1ccc(F)cc12 (stereo not given)	0.031 µM	0.32 µM	
CC12NC(Cc3ccccc31)c1ccc(Br)cc12 (stereo not given)	0.18 µM	0.46 µM	
C=CC12NC(Cc3ccccc31)c1ccccc12 (stereo not given)	0.087 µM	0.32 µM	
C[C@]12N[C@H](Cc3ccccc31)Cc1ccccc12	0.139 µM	0.31 µM	
c1ccc(SCC23NC(Cc4ccccc42)c2ccccc23)cc1 (stereo not given)	73 µM		

SMILES	Ki [1]	Kb [2]	other results
CC12NC(Cc3ccccc31)c1ccc(Cl)cc12 (stereo in doubt; (-)-63) [listing 1 of 2 here]		0.56 µM	
CC12NC(O)(Cc3ccccc31)c1ccccc12 (stereo not given)	0.077 µM	0.66 µM	
Cc1ccc2c(c1)C1(C)NC(C2)c2ccccc21 (stereo not given)	0.034 µM	0.38 µM	ED50 [3]: 0.53 mg/kg
CC12NC(Cc3ccc(F)cc31)c1ccccc12 (stereo not given)	0.03 µM	0.38 µM	
COc1ccc2c(c1)C1(C)NC2Cc2ccccc21 (stereo in doubt; 83) [listing 2 of 2 here]		0.23 µM	
CN1C2(C)Cc3ccccc3C1(C)c1ccccc1C2	8.7 µM		
CN1C2Cc3ccccc3C1c1ccccc1C2	57 µM		
CC12NC(Cc3ccc(Br)cc31)c1ccccc12 (stereo in doubt; 88) [listing 2 of 2 here]	0.08 µM		ED50 [6]: 1.42 mg/kg; ED50 [3]: 1.25 mg/kg
CN1C2Cc3ccccc3C1c1ccccc12 (stereo not given)	12 µM		
CN1C2Cc3ccccc3C1(O)c1ccccc1C2	290 µM		
OCCC12NC(Cc3ccccc31)c1ccccc12 (stereo not given)	0.26 µM		
O[C@@H]1c2ccccc2C2NC1c1ccccc12 (stereo not given in full)	110 µM	9.6 µM	
[O-][S+](CC12NC(Cc3ccccc31)c1ccccc12)c1ccccc1 (stereo not given)	> 160 µM		
CCOC(=O)CC12NC(O)(Cc3ccccc31)c1ccccc12 (stereo not given)	3.6 µM		
CCC12NC(Cc3ccccc31)c1ccccc12 (stereo not given)	0.045 µM	0.59 µM	
CC12NC(Cc3ccccc31)c1ccc(Cl)cc12 (stereo in doubt; (-)-63) [listing 2 of 2 here]	0.3 µM		
COc1ccc2c(c1)C1(C)NC2Cc2ccccc21 (single isomer, unassigned; (+))	0.025 µM		
COc1ccc2c(c1)CC1NC2(C)c2ccccc21 (stereo not given)	0.61 µM		
CC12NC(Cc3ccccc31)c1cc(O)ccc12 (stereo in doubt; (+)-106) [listing 2 of 2 here]	0.023 µM		ED50 [3]: 0.97 mg/kg
CC12NC(Cc3ccccc31)c1cc(O)ccc12 (stereo in doubt; 106) [listing 2 of 2 here]		0.24 µM	
COc1ccc2c(c1)C1Cc3ccccc3C2(C)N1 (stereo not given)	0.033 µM	0.13 µM	
CC12NC(Cc3ccc(Cl)cc31)c1ccccc12 (single isomer, unassigned; (-))		0.56 µM	
